From ChEMBL document CHEMBL5576114, “Inhibition of DXR in the MEP pathway with lipophilic N-alkoxyaryl FR900098 analogs” (RSC Med Chem, 2024)
≈ marks a conversion by molar mass, not a printed value.

What was measured:
[1] = target: T1, 1-deoxy-D-xylulose 5-phosphate reductoisomerase, apicoplastic (Plasmodium falciparum (isolate 3D7)) (UniProt Q8IKG4); assay: Inhibition of Plasmodium falciparum DXR expressed in Escherichia coli BL21 CodonPlus (DE3)-RIL cells assessed as remaining activity using DOXP as substrate at 100 uM in presence of NADPH by UV-visible spectrophotometry relative to control
T1 sequence (whole entry): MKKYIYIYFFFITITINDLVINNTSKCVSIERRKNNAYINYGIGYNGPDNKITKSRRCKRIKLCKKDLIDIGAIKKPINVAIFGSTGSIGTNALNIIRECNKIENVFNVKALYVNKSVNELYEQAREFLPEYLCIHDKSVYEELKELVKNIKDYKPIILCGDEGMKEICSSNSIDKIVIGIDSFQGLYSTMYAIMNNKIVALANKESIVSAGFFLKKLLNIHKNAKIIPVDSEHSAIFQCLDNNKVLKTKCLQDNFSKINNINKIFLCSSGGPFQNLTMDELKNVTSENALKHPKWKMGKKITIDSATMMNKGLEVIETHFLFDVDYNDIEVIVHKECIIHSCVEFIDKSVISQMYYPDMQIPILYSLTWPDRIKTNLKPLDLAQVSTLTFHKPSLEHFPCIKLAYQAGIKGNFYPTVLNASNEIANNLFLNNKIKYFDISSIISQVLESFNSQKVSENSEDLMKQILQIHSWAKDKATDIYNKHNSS
How it was run: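 Recombinant His-tagged PfDXR purified by TALON affinity. Assay at 37 °C in 100 mM Tris pH 7.8, 25 mM MgCl2, 0.86 µM enzyme, 150 µM NADPH; reaction started with 144 µM DOXP. NADPH oxidation followed at 340 nm. Single inhibitor concentration 100 µM, given as percent remaining activity; technical duplicates.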

[2] = system: Plasmodium falciparum; assay: Antiplasmodial activity against Plasmodium falciparum 3D7 assessed as reduction in parasite growth by measuring DNA content after 3 days by PicoGreen staining based FLUOstar omega microplate reader analysis; assay type: functional, organism-based; conditions: 3D7, 72 h
How it was run: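 Asynchronous cultures in 2% hematocrit, RPMI-1640 complete medium with 0.5% Albumax, under 5% O2/5% CO2/90% N2 at 37 °C. Diluted to 0.5% parasitemia, inhibitors 1.2 nM to 492.4 µM added at start. Growth read after 3 days as DNA content by PicoGreen fluorescence (485/528 nm). IC50 from 4-parameter nonlinear regression; technical duplicate, biological triplicate.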

[3] = target: T2, 1-deoxy-D-xylulose 5-phosphate reductoisomerase (Mycobacterium tuberculosis) (UniProt P9WNS1); assay: Inhibition of Mycobacterium tuberculosis DXR expressed in Escherichia coli BL21 CodonPlus (DE3)-RIL cells assessed as remaining activity using DOXP as substrate at 100 uM in presence of NADPH by UV-visible spectrophotometry relative to control
T2 sequence (whole entry): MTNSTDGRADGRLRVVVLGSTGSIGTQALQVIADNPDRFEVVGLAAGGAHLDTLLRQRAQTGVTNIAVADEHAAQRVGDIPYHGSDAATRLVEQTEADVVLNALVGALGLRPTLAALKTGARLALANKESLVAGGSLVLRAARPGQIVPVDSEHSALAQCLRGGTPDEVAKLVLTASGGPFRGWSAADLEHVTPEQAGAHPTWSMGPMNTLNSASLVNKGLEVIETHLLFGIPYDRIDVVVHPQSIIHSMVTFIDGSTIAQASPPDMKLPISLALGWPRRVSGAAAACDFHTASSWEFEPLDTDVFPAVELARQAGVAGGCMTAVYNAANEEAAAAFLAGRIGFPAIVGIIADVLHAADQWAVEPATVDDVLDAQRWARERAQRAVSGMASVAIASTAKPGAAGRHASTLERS
How it was run: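 Recombinant MtbDXR (pET101/D-TOPO in E. coli BL21 CodonPlus (DE3)-RIL, IMAC-purified) at 0.89 µM in 100 mM MES pH 6.5, 25 mM MgCl2, 150 µM NADPH, 47 µM DOXP, 37 °C. Inhibitor was tested at a single 100 µM. NADPH oxidation was followed at 340 nm, and percent remaining activity was reported. Technical duplicates.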

[4] = system: Mycobacterium tuberculosis; assay: Antibacterial activity against Mycobacterium tuberculosis H37Rv assessed as reduction in bacterial growth incubated for 2 weeks by macroscopic plate reader analysis; assay type: functional; conditions: 336 h
How it was run: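 H37Rv grown in 7H9 broth with 0.08% NaCl, 0.4% glucose, 0.05% casitone and 0.05% tyloxapol, then diluted 1:500. Compounds were made as 20 mg/mL DMSO stocks and run as eleven 2-fold serial dilutions. Plates were held 2 weeks at 37 °C and MIC99 was read macroscopically. Three independent measurements.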

[5] = target: T3, 1-deoxy-D-xylulose 5-phosphate reductoisomerase, apicoplastic (Plasmodium falciparum (isolate 3D7), UniProt Q8IKG4); assay: Inhibition of Plasmodium falciparum DXR expressed in Escherichia coli BL21 CodonPlus (DE3)-RIL cells using DOXP as substrate in presence of NADPH by UV-visible spectrophotometry
T3 sequence (Q8IKG4 whole entry): T1 sequence (whole entry)

[6] = target: T1, 1-deoxy-D-xylulose 5-phosphate reductoisomerase, apicoplastic (Plasmodium falciparum (isolate 3D7)); assay: Inhibition of Plasmodium falciparum DXR expressed in Escherichia coli BL21 CodonPlus (DE3)-RIL cells using DOXP as substrate at 100 uM in presence of NADPH by UV-visible spectrophotometry relative to control
How it was run: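 PfDXR single-point test at 100 µM inhibitor. Conditions: 0.86 µM IMAC-purified enzyme, 100 mM Tris pH 7.8, 25 mM MgCl2, 150 µM NADPH, 37 °C. Reaction was started with 144 µM DOXP, and NADPH oxidation was monitored at 340 nm. Percent remaining activity was reported; technical duplicates.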

Row | SMILES | Activity [1] [%] | IC50 [2] [µM] | Activity [3] [%] | MIC [4] [µM] | IC50 [5] [µM] | inhibition [6] [%]
1 | CC(=O)N(CCC(c1ccc(Cl)c(Cl)c1)P(=O)(O)O)OCCCCc1ccccc1 (stereo not given) | 25.6 | 63.3 | 99.1 | 3.1 (≈ 1.47 µg/mL) | – | –
2 | CC(=O)N(CCC(c1ccc(Cl)c(Cl)c1)P(=O)(OCOC(=O)C(C)(C)C)OCOC(=O)C(C)(C)C)OC(C)c1ccc(C)cc1 (stereo not given) | – | 31.9 | – | 18.2 (≈ 12.5 µg/mL) | – | –
3 | CC(=O)N(CCC(c1ccc(Cl)c(Cl)c1)P(=O)(O)O)OC(C)c1ccccc1 (stereo not given) | – | 3.6 | 64.6 | > 208 | 16.8 | > 90
4 | CC(=O)N(CCC(c1ccc(Cl)c(Cl)c1)P(=O)(O)O)OC(C)c1ccc(C(F)(F)F)cc1 (stereo not given) | 74.7 | 79.2 | 59.6 | > 91 | – | –
5 | CC(=O)N(CCC(c1ccc(Cl)c(Cl)c1)P(=O)(OCOC(=O)C(C)(C)C)OCOC(=O)C(C)(C)C)OCc1ccccc1 (stereo not given) | – | 41.6 | – | 9.5 (≈ 6.28 µg/mL) | – | –
6 | CC(=O)N(CCC(c1ccc(Cl)c(Cl)c1)P(=O)(O)O)OCc1ccc2ccccc2c1 (stereo not given) | 46.6 | 60.9 | 82.1 | 24.2 (≈ 11.7 µg/mL) | – | –
7 | CC(=O)N(CCC(c1ccc(Cl)c(Cl)c1)P(=O)(O)O)OCc1ccc(Br)cc1 (stereo not given) | 53.1 | 67.8 | 72.3 | > 92 | – | –
8 | CC(=O)N(CCC(c1ccc(Cl)c(Cl)c1)P(=O)(OCOC(=O)C(C)(C)C)OCOC(=O)C(C)(C)C)OCc1ccc2ccccc2c1 (stereo not given) | – | 14 | – | 8.8 (≈ 6.25 µg/mL) | – | –
9 | CC(=O)N(CCC(c1ccc(Cl)c(Cl)c1)P(=O)(OCOC(=O)C(C)(C)C)OCOC(=O)C(C)(C)C)OCc1ccc(-c2ccc(C(C)C)cc2)cc1 (stereo not given) | – | 14.9 | – | > 128 | – | –
10 | CC(=O)N(CCC(c1ccc(Cl)c(Cl)c1)P(=O)(OCOC(=O)C(C)(C)C)OCOC(=O)C(C)(C)C)OC(C)c1ccc(Cl)cc1 (stereo not given) | – | 30.1 | – | 13.3 (≈ 9.43 µg/mL) | – | –
11 | CC(=O)N(CCC(c1ccc(Cl)c(Cl)c1)P(=O)(O)O)OC(C)c1ccc(Cl)cc1 (stereo not given) | – | 68.6 | 66.2 | 72 (≈ 34.6 µg/mL) | 20.4 | > 90
12 | CC(=O)N(CCC(c1ccc(Cl)c(Cl)c1)P(=O)(OCOC(=O)C(C)(C)C)OCOC(=O)C(C)(C)C)OCc1ccc(-c2ccccc2)cc1 (stereo not given) | – | 8.78 | – | 17 (≈ 12.5 µg/mL) | – | –
13 | CC(=O)N(CCC(c1ccc(Cl)c(Cl)c1)P(=O)(OCOC(=O)C(C)(C)C)OCOC(=O)C(C)(C)C)OCc1ccc(Br)cc1 (stereo not given) | – | 34.8 | – | 8.5 (≈ 6.29 µg/mL) | – | –
